Sampled rows, rich in hits. Any-hit rate of the full collection: about 2.3%.
TRPC4 inh – inhibitors of mouse TRPC4 channel, primary screen, Fluo4 calcium, HEK293 TRPC4beta/mu-opioid cells. DAMGO-evoked Fluo4 calcium flux; active compounds read low. 300,000 tested, 0.39% active. B-score at 10 µM. AID 2247, 2010;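 active = B-score over 3 SD under the library average, no early fluorescence shift, positive overall ratio signal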
Target sequence (Q9QUQ5 whole entry, looked up): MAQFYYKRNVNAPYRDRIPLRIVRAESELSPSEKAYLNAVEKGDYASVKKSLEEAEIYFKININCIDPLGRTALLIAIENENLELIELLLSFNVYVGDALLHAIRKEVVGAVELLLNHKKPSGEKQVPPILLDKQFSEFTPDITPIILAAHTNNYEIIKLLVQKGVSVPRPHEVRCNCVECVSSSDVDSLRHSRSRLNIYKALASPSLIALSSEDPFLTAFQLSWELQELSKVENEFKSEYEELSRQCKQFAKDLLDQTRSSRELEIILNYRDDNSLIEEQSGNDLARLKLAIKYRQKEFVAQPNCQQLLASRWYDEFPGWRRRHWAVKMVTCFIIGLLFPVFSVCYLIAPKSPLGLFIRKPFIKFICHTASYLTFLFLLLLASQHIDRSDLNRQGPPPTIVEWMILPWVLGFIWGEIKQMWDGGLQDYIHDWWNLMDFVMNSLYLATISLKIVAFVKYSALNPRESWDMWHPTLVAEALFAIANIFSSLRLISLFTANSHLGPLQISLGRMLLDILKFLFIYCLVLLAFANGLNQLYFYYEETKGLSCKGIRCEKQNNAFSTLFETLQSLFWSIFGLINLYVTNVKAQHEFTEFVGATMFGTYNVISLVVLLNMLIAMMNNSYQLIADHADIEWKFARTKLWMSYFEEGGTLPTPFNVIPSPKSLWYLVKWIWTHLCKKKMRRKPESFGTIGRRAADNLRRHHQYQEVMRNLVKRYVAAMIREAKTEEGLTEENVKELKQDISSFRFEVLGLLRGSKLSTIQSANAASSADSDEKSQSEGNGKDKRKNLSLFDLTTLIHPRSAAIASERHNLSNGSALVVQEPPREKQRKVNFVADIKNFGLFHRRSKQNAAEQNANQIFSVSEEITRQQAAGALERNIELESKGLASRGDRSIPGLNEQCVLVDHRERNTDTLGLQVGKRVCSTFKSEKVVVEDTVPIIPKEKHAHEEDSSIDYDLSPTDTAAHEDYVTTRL
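test system = HEK293 cells with stable TRPC4beta plus mu-opioid receptor expression | detection = Fluo4 Ca2+ flux fluorescence | read-out = integrated fluorescence ratio relative to baseline, converted to per-well B score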
TRPC6 act – mouse TRPC6 channel activators, primary screen, cell-based, HEK293, membrane potential dye | Short transient receptor potential channel 6 (Mus musculus), Q61143 | HEK293-TRPC6 membrane potential dye fluorescence; active compounds read high | B-score at 10 µM | 310,000 tested, 0.13% active;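 active = B-score of the integrated fluorescence ratio above library mean plus 3 SD, and starting fluorescence ratio within library mean plus 5 SD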;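 note: higher score means more depolarization so channel activation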
TRPC6 inh – mouse TRPC6 channel inhibitors, primary screen, cell-based, HEK293, membrane potential dye. ACh-evoked depolarization; active compounds read low. B-score at 10 µM. 310,000 tested, 1.1% active. AID 2553, 2010;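 active = B-score under library mean minus 3 SD, initial fluorescence not abnormally high, positive integrated signal ratio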;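 note: B-score derived from integrated fluorescence ratio over the kinetic read; more negative B-score means stronger inhibition of depolarization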
TRPC4 PAM – positive allosteric modulators of TRPC4, primary screen, cell-based, mouse TRPC4beta, HEK293 mu-opioid, Fluo-4 calcium. Short transient receptor potential channel 4 (Mus musculus), Q9QUQ5. DAMGO EC20, Fluo-4 Ca2+ flux; active compounds read high. B-score at 10 µM. 310,000 tested, 0.42% active;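 active = B-score of calcium response area above 5 SD of library B-scores, with initial fluorescence ratio within 5 SD of library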;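 note: B-score of integrated fluorescence ratio over time as area under calcium response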
TRPC4 agonist – activators of mouse TRPC4 channel, primary screen, Fluo4 calcium, HEK293 TRPC4beta/mu-opioid cells | Fluo4 calcium fluorescence; active compounds read high | B-score at 10 µM | 310,000 tested, 0.49% active;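 active = B-score above 5 SD of library B-scores, and initial fluorescence ratio not above library mean plus 5 SD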;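 note: positive B-score marks a calcium rise read as TRPC4 activation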
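Assay system – TRPC4beta and mu-opioid receptor HEK293 stable cells · Measured by – Fluo4 fluorescence, kinetic · Schedule – dye loading 45 min room temperature, 110 s kinetic read · Read-out – B-scored integrated calcium fluorescence ratio · Controls – buffer and maximal DAMGO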
DNA FID counter – compounds displacing fluorescent DNA intercalator, primary screen, artefact control for HCV NS3 helicase inhibitor project, biochemical, FID fluorescence; inhibition, % at 7.9 µM; DNA fluorescent intercalator displacement; 290,000 tested, 0.17% active; in the data active = inhibition above about 37%;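 note: 0% = vehicle and 100% = reference compound; higher means more ethidium bromide displaced from hairpin DNA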
HEK293 MPD ctr – parental HEK293 membrane potential modulation, confirmation, counter-screen for TRPC6 modulator project, cell-based. shares compounds with TRPC6 inh. membrane potential dye fluorescence. AID 488924, 2010. membrane potential signal change, % at 10 µM. 2,400 tested, 51% active;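 active = membrane potential signal moves up or down beyond 5 SD from buffer-only wells, on both duplicate plates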
HEK293 MPD ctr 2 – second check of TRPC6 modulator effects in parental HEK293 cells; shares compounds with TRPC6 inh; membrane potential dye fluorescence; after compound, maximal acetylcholine stimulation; inhibition, % at 10 µM; 2,400 tested, 14% active;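 active = membrane potential signal drops by more than 5 SD from the mean control signal, in both duplicate plates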;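 note: plate controls were acetylcholine ECmax control wells for no effect and buffer only wells for full effect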
TRPC4 ctr mod – TRPC4 modulation by TRPC6 hit compounds, confirmation, selectivity assay for TRPC6 modulator project, cell-based, HEK293 TRPC4/mu-opioid, membrane potential dye, mouse; shares compounds with TRPC6 inh; membrane potential fluorescence; percent change from control (negative = decrease, positive = increase), % at 10 µM; 2,400 tested, 69% active;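 active = membrane potential signal moved up or down beyond 5 SD of buffer control wells, in both duplicate plates, actives on both sides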;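 note: plate controls were assay buffer wells for no effect and DAMGO maximal-effect wells for full effect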
TRPC4 ctr inh 2 – second check of whether TRPC6 modulators also affect mouse TRPC4. inhibition, % at 10 µM. AID 488928. 2,400 tested, 55% active. shares compounds with TRPC6 inh. HEK293 TRPC4/mu-opioid, membrane potential dye fluorescence; stimulated with maximal-effect DAMGO;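 active = drop in membrane potential signal beyond 5 SD of the control wells in both duplicate plates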;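 note: TRPC4 counter screen for TRPC6 hits run under conditions tuned for TRPC6 not TRPC4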
TRPC6 inh conf – mouse TRPC6 channel inhibitors, confirmation, HEK293 cells, membrane potential dye, duplicate. shares compounds with TRPC6 inh. ACh-evoked depolarization. inhibition, % at 10 µM. 3,300 tested, 43% active. AID 488960, 2010;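 active = fluorescence ratio falls more than 5 SD below the full-stimulation control mean, in both duplicate runs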;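 note: integrated fluorescence ratio of peak minus minimum over baseline after agonist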
TRPC6 act conf – mouse TRPC6 channel activators, confirmation, HEK293 cells, membrane potential dye, duplicate | shares compounds with TRPC6 inh | HEK293-TRPC6 membrane potential dye fluorescence, FDSS | activation, % at 10 µM | 2,800 tested, 11% active;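 active = ratio signal rise beyond 5 SD above unstimulated control wells' mean, seen in both duplicate runs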;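 note: plate controls were buffer EC0 wells for no effect and acetylcholine ECmax response for full effect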
Numbers without * were called inactive; i = inactive; nt = not tested or not shown.

SMILES	TRPC4 inh	TRPC6 act	TRPC6 inh	TRPC4 PAM	TRPC4 agonist	DNA FID counter	HEK293 MPD ctr	HEK293 MPD ctr 2	TRPC4 ctr mod	TRPC4 ctr inh 2	TRPC6 inh conf	TRPC6 act conf
CCOC(=O)N1CCC(c2cc(=O)n3[nH]c(-c4ccccc4)cc3n2)CC1	i	i	i	i	i	-7.9	nt	nt	nt	nt	nt	nt
COC(=O)c1ccc(C2=NOC(C)(c3nnc(Cc4ccccc4)o3)C2)cc1 (configuration not stated)	i	i	i	i	i	nt	nt	nt	nt	nt	nt	nt
O=C(Nc1ccccc1C(=O)Nc1ccc(Br)cn1)c1cccc([N+](=O)[O-])c1	i	i	i	i	i	1.6	nt	nt	nt	nt	nt	nt
CCN1C(=O)/C(=C/c2ccc(N3CCCC3)cc2)NC1=S	i	29.9*	i	i	i	2.5	359.0%*	i	235.0%*	i	i	43.5%*
CCC(=O)c1ccc2c(c1)N(CCCN(C)C)c1ccccc1S2	i	i	-6.09*	i	i	nt	-232.5%*	72.5%*	-38.0%*	81.0%*	70.0%*	i
C=CCn1cc(CN2CCC(C(=O)Nc3cccc(-c4cccc(F)c4)c3)CC2)c(C)n1	i	i	i	i	i	19.9	nt	nt	nt	nt	nt	nt
Cc1ccccc1NC(=O)CN1CCC(C(=O)c2ccc3c(c2)OCCO3)CC1	i	i	-5.55*	i	i	-13.3	i	i	i	i	i	i
O=[N+]([O-])c1ccc2[nH]c3nc4ccccc4nc3c2c1	i	i	i	i	i	1.1	nt	nt	nt	nt	nt	nt
CC(C)c1ccc2c(c1)CCC1C(C)(CN)CCCC21C (configuration not stated)	i	i	-6.42*	i	i	26.1	-81.5%*	i	-11.5%*	81.0%*	58.5%*	i
Cc1ccc2c(c1)C(c1ccc(F)cc1)N(C(=O)c1ccccc1Br)CC(=O)N2 (configuration not stated)	i	i	i	i	i	-31.7	nt	nt	nt	nt	nt	nt
Cc1ccnc(SCCn2c(N3CCN(Cc4ccccc4)CC3)nc3c2c(=O)[nH]c(=O)n3C)n1	i	i	-10.2*	i	i	-25.6	-339.5%*	71.0%*	-61.0%*	57.0%*	59.0%*	i
COc1cccc(NC(=O)CN(C)C(=O)Cn2cnc3ccccc3c2=O)c1	i	i	i	i	i	nt	nt	nt	nt	nt	nt	nt
CCCCCCc1c(O)nc(SCC(=O)O)[nH]c1=O	i	i	i	i	i	nt	nt	nt	nt	nt	nt	nt
COc1ccc(-c2cc(C(=O)N3CCCC3)c3ccccc3n2)cc1	i	i	i	i	i	-57.5	nt	nt	nt	nt	nt	nt
